{
  "source": "ChEMBL document CHEMBL4765386",
  "about": "“Discovery of tertiary amide derivatives incorporating benzothiazole moiety as anti-gastric cancer agents in vitro via inhibiting tubulin polymerization and activating the Hippo signaling pathway” (Eur J Med Chem, 2020)",
  "key": {"SGC-7901 [1]": {"system": "SGC-7901", "assay": "Induction of apoptosis in human SGC-7901 cells assessed as increase in PARP cleavage at 20 to 60 nM incubated for 48 hrs by Western blot analysis", "type": "functional, cell-based", "details": "dose 20-60 nM", "procedure,_shortened": "(§1)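 Cells grown in RPMI-1640 with 10% FBS, penicillin/streptomycin at 37 °C, 5% CO2. Exposure to 20, 40 or 60 nM for 48 h alongside DMSO control. Lysates denatured, resolved by SDS-PAGE, transferred to PVDF, blocked, then probed with primary and secondary antibodies.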"}, "MGC-803 [2]": {"system": "MGC-803", "assay": "Antiproliferative activity against human MGC-803 cells assessed as reduction in cell viability incubated for 48 hrs by MTT assay", "type": "functional, cell-based", "details": "MGC-803, 48 h", "procedure,_shortened": "(§2)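 MTT assay. Compound added 24 h after seeding and left for 48 h. MTT was then added for 4 h at 37 °C, formazan dissolved in DMSO and absorbance read at 490 nm. IC50 calculated from three independent experiments.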"}, "SGC-7901 [3]": {"system": "SGC-7901", "assay": "Induction of apoptosis in human SGC-7901 cells assessed as upregulation of FADD at 20 to 60 nM incubated for 48 hrs by Western blot analysis", "type": "functional, cell-based", "details": "dose 20-60 nM", "procedure,_shortened": "as §1"}, "SGC-7901 [4]": {"system": "SGC-7901", "assay": "Induction of apoptosis in human SGC-7901 cells assessed as late apoptotic cells at 60 nM incubated for 48 hrs by annexin V-FITC and PI staining based flow cytometry analysis (reference value: 2.4 %)", "type": "functional"}, "SGC-7901 [5]": {"system": "SGC-7901", "assay": "Induction of apoptosis in human SGC-7901 cells assessed as early apoptotic cells at 40 nM incubated for 48 hrs by annexin V-FITC and PI staining based flow cytometry analysis (reference value: 1.4 %)", "type": "functional"}, "MGC-803 [6]": {"system": "MGC-803", "assay": "Induction of apoptosis in human MGC-803 cells assessed as downregulation of c-IAP2 at 20 to 60 nM incubated for 48 hrs by Western blot analysis", "type": "functional, cell-based", "details": "dose 20-60 nM", "procedure,_shortened": "(§3)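 Western blot on MGC-803 and SGC-7901 cells given 20, 40 and 60 nM compound or DMSO for 48 h. Denatured lysates were run on SDS-PAGE and transferred to PVDF, then probed with primary and secondary antibodies to detect apoptosis-related proteins.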"}, "MGC-803 [7]": {"system": "MGC-803", "assay": "Activation of Hippo signaling pathway in human […] cells assessed as increase in LATS phosphorylation at 20 to 60 nM incubated for 48 hrs by Western blot analysis", "type": "cell-based", "details": "filed as activator, dose 20-60 nM", "procedure,_shortened": "(§4)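 Western blot on gastric cancer cells exposed to compound or DMSO at 20, 40 and 60 nM for 48 h. Cells were lysed, then the denatured lysates were separated by SDS-PAGE and transferred to PVDF. Membranes were blocked and probed with primary and then secondary antibodies. Hippo pathway proteins were detected.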"}, "MGC-803 [8]": {"system": "MGC-803", "assay": "Activation of Hippo signaling pathway in human […] cells assessed as decrease in c-MYC expression incubated for 48 hrs by Western blot analysis", "type": "cell-based", "details": "filed as activator, dose 20-60 nM", "procedure,_shortened": "as §4"}, "MGC-803 [9]": {"system": "MGC-803", "assay": "Induction of apoptosis in human MGC-803 cells assessed as late apoptotic cells at 40 nM incubated for 48 hrs by annexin V-FITC and PI staining based flow cytometry analysis (reference value: 4.1 %)", "type": "functional"}, "PC-3": {"system": "PC-3", "assay": "Antiproliferative activity against human PC-3 cells assessed as reduction in cell viability incubated for 48 hrs by MTT assay", "type": "functional, cell-based", "details": "PC-3, 48 h", "procedure,_shortened": "as §2, with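 “assay. 5,000 cells per well in RPMI-1640 with 10% FBS and penicillin/streptomycin at 37 °C, 5% CO2.” for “assay.”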"}, "SGC-7901 [10]": {"system": "SGC-7901", "assay": "Induction of cell cycle arrest in human SGC-7901 cells assessed as downregulation of Cyclin B1 at 20 to 60 nM incubated for 48 hrs by Western blot analysis", "type": "functional, cell-based", "details": "dose 20-60 nM", "procedure,_shortened": "as §1"}, "SGC-7901 [11]": {"system": "SGC-7901", "assay": "Antiproliferative activity against human SGC-7901 cells assessed as reduction in cell viability incubated for 48 hrs by MTT assay", "type": "functional, cell-based", "details": "SGC-7901, 48 h", "procedure,_shortened": "as §2, with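 “assay. 5,000 cells per well in RPMI-1640 with 10% FBS and penicillin/streptomycin at 37 °C, 5% CO2.” for “assay.”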"}, "SGC-7901 [12]": {"system": "SGC-7901", "assay": "Induction of cell cycle arrest in human SGC-7901 cells assessed as downregulation of CDK1 at 20 to 60 nM incubated for 48 hrs by Western blot analysis", "type": "functional, cell-based", "details": "dose 20-60 nM", "procedure,_shortened": "as §1"}, "MGC-803 [13]": {"system": "MGC-803", "assay": "Induction of cell cycle arrest in human MGC-803 cells assessed as upregulation of Histone-H3 Ser10 at 20 to 60 nM incubated for 48 hrs by Western blot analysis", "type": "functional, cell-based", "details": "dose 20-60 nM", "procedure,_shortened": "as §1"}, "SGC-7901 [14]": {"system": "SGC-7901", "assay": "Induction of apoptosis in human SGC-7901 cells assessed as late apoptotic cells at 40 nM incubated for 48 hrs by annexin V-FITC and PI staining based flow cytometry analysis (reference value: 2.4 %)", "type": "functional"}, "MGC-803 [15]": {"system": "MGC-803", "assay": "Induction of apoptosis in human MGC-803 cells assessed as late apoptotic cells at 60 nM incubated for 48 hrs by annexin V-FITC and PI staining based flow cytometry analysis (reference value: 4.1 %)", "type": "functional"}, "SGC-7901 [16]": {"system": "SGC-7901", "assay": "Activation of Hippo signaling pathway in human SGC-7901 cells assessed as increase in LATS phosphorylation at 20 to 60 nM incubated for 48 hrs by Western blot analysis", "type": "cell-based", "details": "filed as activator, dose 20-60 nM", "procedure,_shortened": "as §4"}, "SGC-7901 [17]": {"system": "SGC-7901", "assay": "Induction of apoptosis in human SGC-7901 cells assessed as downregulation of c-IAP1 at 20 to 60 nM incubated for 48 hrs by Western blot analysis", "type": "functional, cell-based", "details": "dose 20-60 nM", "procedure,_shortened": "as §3"}, "MGC-803 [18]": {"system": "MGC-803", "assay": "Activation of Hippo signaling pathway in human […] cells assessed as increase in MST1/2 phosphorylation at 20 to 60 nM incubated for 48 hrs by Western blot analysis", "type": "cell-based", "details": "filed as activator, dose 20-60 nM", "procedure,_shortened": "as §4"}, "SGC-7901 [19]": {"system": "SGC-7901", "assay": "Induction of apoptosis in human SGC-7901 cells assessed as upregulation of Noxa at 20 to 60 nM incubated for 48 hrs by Western blot analysis", "type": "functional, cell-based", "details": "dose 20-60 nM", "procedure,_shortened": "as §1"}, "SGC-7901 [20]": {"system": "SGC-7901", "assay": "Induction of apoptosis in human SGC-7901 cells assessed as upregulation of t-Bid at 20 to 60 nM incubated for 48 hrs by Western blot analysis", "type": "functional, cell-based", "details": "dose 20-60 nM", "procedure,_shortened": "as §1"}, "MGC-803 [21]": {"system": "MGC-803", "assay": "Cytotoxicity against human MGC-803 cells harboring SiYAP assessed as increase in cell viability at 20 to 60 nM incubated for 48 hrs by MTT assay", "type": "cell-based", "details": "mgc-803, 48 h, 0.06 µM, dose 20-60 nM"}, "MGC-803 [22]": {"system": "MGC-803", "assay": "Induction of apoptosis in human MGC-803 cells assessed as upregulation of t-Bid at 20 to 60 nM incubated for 48 hrs by Western blot analysis", "type": "functional, cell-based", "details": "dose 20-60 nM", "procedure,_shortened": "as §3"}, "SGC-7901 [23]": {"system": "SGC-7901", "assay": "Induction of apoptosis in human SGC-7901 cells assessed as fragmentation of cells at 20 to 60 nM", "type": "functional, cell-based", "details": "dose 20-60 nM", "procedure,_shortened": "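Gastric cancer cells in RPMI-1640/10% FBS at 37 °C, 5% CO2, exposed to 20, 40 and 60 nM for 48 h; nuclear morphology (condensation, fragmentation) inspected after staining.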"}, "SGC-7901 [24]": {"system": "SGC-7901", "assay": "Inhibition of tubulin polymerization in human SGC-7901 cells assessed as decrease in filamentous structure at 20 to 60 nmol/L by DAPI staining based microscopic analysis", "type": "cell-based", "details": "dose 20-60 nmol/L", "procedure,_shortened": "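Cells cultured in RPMI-1640 with 10% FBS at 37 °C, 5% CO2, treated 48 h with 20, 40 and 60 nM; stained for β-tubulin (green) and nuclei (blue) and examined by microscopy.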"}, "MGC-803 [25]": {"system": "MGC-803", "assay": "Induction of apoptosis in human MGC-803 cells assessed as downregulation of Bcl-xl at 20 to 60 nM incubated for 48 hrs by Western blot analysis", "type": "functional, cell-based", "details": "dose 20-60 nM", "procedure,_shortened": "as §3"}},
  "note": "The source made the active and inactive calls. The rule behind the calls is not given here.",
  "data": [
    {"compound": "COc1ccc(CN(C(=O)CSc2nc3ccccc3s2)c2cc(OC)c(OC)c(OC)c2)cc1O", "values": [
      {"measurement": "Activity", "setting": "SGC-7901 [1]", "result": "Active"},
      {"measurement": "IC50", "setting": "MGC-803 [2]", "result": 35, "unit": "nM"},
      {"measurement": "Activity", "setting": "SGC-7901 [3]", "result": "Active"},
      {"measurement": "Activity", "setting": "SGC-7901 [4]", "result": 47.3, "unit": "%"},
      {"measurement": "Activity", "setting": "SGC-7901 [5]", "result": 9.5, "unit": "%"},
      {"measurement": "Activity", "setting": "MGC-803 [6]", "result": "Active"},
      {"measurement": "Activity", "setting": "MGC-803 [7]", "result": "Active"},
      {"measurement": "Activity", "setting": "MGC-803 [8]", "result": "Dose-dependent effect"},
      {"measurement": "Activity", "setting": "MGC-803 [9]", "result": 10.1, "unit": "%"},
      {"measurement": "IC50", "setting": "PC-3", "result": 2110, "unit": "nM"},
      {"measurement": "Activity", "setting": "SGC-7901 [10]", "result": "Active"},
      {"measurement": "IC50", "setting": "SGC-7901 [11]", "result": 49, "unit": "nM"},
      {"measurement": "Activity", "setting": "SGC-7901 [12]", "result": "Active"},
      {"measurement": "Activity", "setting": "MGC-803 [13]", "result": "Active"},
      {"measurement": "Activity", "setting": "SGC-7901 [14]", "result": 6.8, "unit": "%"},
      {"measurement": "Activity", "setting": "MGC-803 [15]", "result": 30.4, "unit": "%"},
      {"measurement": "Activity", "setting": "SGC-7901 [16]", "result": "Active"},
      {"measurement": "Activity", "setting": "SGC-7901 [17]", "result": "Active"},
      {"measurement": "Activity", "setting": "MGC-803 [18]", "result": "Active"},
      {"measurement": "Activity", "setting": "SGC-7901 [19]", "result": "Active"},
      {"measurement": "Activity", "setting": "SGC-7901 [20]", "result": "Active"},
      {"measurement": "Activity", "setting": "MGC-803 [21]", "result": "Non-Toxic"},
      {"measurement": "Activity", "setting": "MGC-803 [22]", "result": "Active"},
      {"measurement": "Activity", "setting": "SGC-7901 [23]", "result": "Active"},
      {"measurement": "Activity", "setting": "SGC-7901 [24]", "result": "Active"},
      {"measurement": "Activity", "setting": "MGC-803 [25]", "result": "Active"}
    ]}
  ]
}
